One data set deals with D3 dopamine receptor. The following applies: transfected CHO cells; maximum 10^-5 M; ref Grundt et al., 2005; cited from earlier work.
For the next data set, the target named is D3 dopamine receptors (Homo sapiens, UniProt P35462). It is filed as cell-based. The conditions noted are these: transfected HEK cells; test ligand 10 nM; relative to quinpirole.
A further data set deals with D2 dopamine receptor. The conditions noted are these: transfected CHO cells; maximum 10^-5 M; ref Grundt et al., 2005; cited from earlier work.
The subject of data set [1] is unilaterally lesioned rats. Kind of data set: Cylinder test of forelimb usage. The conditions noted are these: PG01042 10 mg/kg with L-dopa/benserazide 8 mg/kg each. In kind it is in vivo, rat. In short, it runs like this:
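Unilaterally lesioned rats received saline, L-dopa plus benserazide (8 mg/kg each), or these with the test compound (10 mg/kg). In the cylinder, an observer scored which forelimb first touched the Plexiglas wall (left, right or both) during rearing. The right forelimb was contralateral to the lesion. Scoring began 12 min (5 min) and 20 min (until >13 touches/rat) post injection. Read-out was percent usage, n = 7.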

Data set [2] relates to unilaterally lesioned rats. Kind of data set: L-dopa dependent abnormal involuntary movements. In kind it is in vivo, rat. The following applies: for Normalized total AIMs score, percent relative to vehicle control: 10 mg/kg.
Data set [3] concerns unilaterally lesioned rats. Kind of data set: Apomorphine-dependent AIMs in unilaterally lesioned rats. It is filed as in vivo, rat. In short, it runs like this:
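Unilaterally lesioned rats received the test compound (10 mg/kg i.p.) or vehicle, immediately followed by apomorphine 0.05 mg/kg s.c. Total AIMs scores were summed over time and expressed as percent of vehicle control, as mean ± S.E.M., n = 12. Periods analysed: 0–60, 0–40 and 50–60 min.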

Data set [4] relates to unilaterally lesioned rats. Kind of data set: Rotarod test of motor performance and coordination. In kind it is in vivo, rat. The conditions noted are these: 10 mg/kg i.p.; 30 and 60 minutes post drug administration; p ≥ 0.10. (In general: The rotarod test checks motor coordination on a turning rod.)
The target of data set [5] is human D2 dopamine receptor. The conditions noted are these: read-out: Ki at dopamine D2 receptors; ref Grundt et al., 2005; cited from earlier work.
The test system of data set [6] is human D3 dopamine receptor. The following applies: binding; ref Grundt et al., 2005; cited from earlier work.
In a further data set the test system is rat. The conditions noted are these: ref ScienceLab.com; cited from earlier work.
The mark [7] stands for this setting: 10 mg/kg i.p., 0 min pretreatment, L-dopa/benserazide 8 mg/kg each, n = 12.

pKi: −log10 of the molar value. Several values for one entry are separate records, joined by “and”; a condition that tells them apart may be missing. Identical values can stand only once.

Chain of D3 dopamine receptors (P35462 whole entry): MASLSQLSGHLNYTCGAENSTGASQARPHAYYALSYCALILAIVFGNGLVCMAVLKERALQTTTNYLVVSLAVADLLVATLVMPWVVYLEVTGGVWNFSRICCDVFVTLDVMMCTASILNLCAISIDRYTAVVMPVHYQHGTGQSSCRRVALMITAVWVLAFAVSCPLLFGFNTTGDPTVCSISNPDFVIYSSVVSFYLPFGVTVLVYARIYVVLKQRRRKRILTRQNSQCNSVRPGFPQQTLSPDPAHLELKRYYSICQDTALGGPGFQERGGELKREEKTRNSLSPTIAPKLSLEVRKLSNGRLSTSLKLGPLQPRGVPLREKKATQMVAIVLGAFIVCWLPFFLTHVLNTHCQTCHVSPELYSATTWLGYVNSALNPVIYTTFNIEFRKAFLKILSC

For the compound `O=C(NC/C=C/CN1CCN(c2cccc(Cl)c2Cl)CC1)c1ccc(-c2ccccn2)cc1` [PG01037, (E)-N-(4-(4-(2,3-dichlorophenyl)piperazin-1-yl)but-2-enyl)-4-(pyridin-2-yl)benzamide], the “Intrinsic activity at D3 receptors, mitogenic assay” value in the data set with D3 dopamine receptor was “antagonist”. On D3 dopamine receptors, the “Intrinsic activity at D3 receptors, adenylyl cyclase inhibition” value is listed as “antagonist”.
As a reminder, the pKi is the Ki on a negative log10 scale, so that one unit is a factor of ten. For `O=C(NCCCCN1CCN(c2cccc(Cl)c2Cl)CC1)c1ccc(-c2cccnc2)cc1` [PG01042, N-(4-(4-(2,3-dichlorophenyl)piperazin-1-yl)butyl)-4-(pyridin-3-yl)benzamide], the “Intrinsic activity at D2 receptors, mitogenic assay” value in the data set with D2 dopamine receptor is “partial agonist”. The “Use of right (compromised) forelimb” value in [1] (12 minutes post injection, n = 7) is listed as 70.1 ± 2.3%. Moreover, the “Use of right paw” value in [1] (20 minutes post injection) came to 85.0 ± 4.6%. Besides, the “Intrinsic activity at D3 receptors, mitogenic assay” value with D3 dopamine receptor is reported as “partial agonist”. Moreover, the “Mean reduction in the total AIMs score” value in data set [2] (1 mg/kg i.p., 0 min pretreatment, L-dopa/benserazide 8 mg/kg each, n = 12) was 8.4 ± 7.3%. The “Mean reduction in the total AIMs score” value in data set [2] (3 mg/kg i.p., 0 min pretreatment, L-dopa/benserazide 8 mg/kg each, n = 12, dose response experiment) was determined as 25.2 ± 4.4%. Moreover, in data set [2] (setting [7]), the “Percent reduction of axial twisting AIM score” value turned out to be 78.5 ± 4.6%; the “Percent reduction of forelimb movement AIM score” value is 56% and 56.0 ± 3.1%; the “Percent reduction of locomotion AIM score” value amounted to 80.4 ± 9.5%; the “Percent reduction of orolingual AIM score” value is 76.5 ± 10.8%. Further, in data set [2] (10 mg/kg i.p., during the 60 min pretreatment period before L-dopa), the “Precipitation of AIMs by test drug alone” value is on record as “did not precipitate any AIMs”. In addition, the “Normalized total AIMs score, percent relative to vehicle control” value in data set [2] (0 minutes pretreatment before L-dopa/benserazide 8 mg/kg) was determined as 29.4 ± 6.1%. In addition, the “Normalized total AIMs score, percent relative to vehicle control” value in data set [2] (60 minutes pretreatment before L-dopa/benserazide 8 mg/kg) is 68.0 ± 8.6%. Besides, the “Effect on total AIM scores versus vehicle control” value in data set [2] (PG01042 3 mg/kg simultaneously with L-dopa 8 mg/kg i.p., F(1,22) = 14.4, n = 12) is given as “significantly attenuate”. In [2] (i.p., 0 min pretreatment, doses 0 to 10 mg/kg, L-dopa/benserazide 8 mg/kg each), the “IC50 for attenuation of total AIMs score, linear regression analysis” value worked out at 6.6 mg/kg. For the same compound, the “IC50 for attenuation of total AIMs score, one site fit” value in data set [2] (i.p., 0 min pretreatment, curve constrained to 0 and 100%, r^2 = 0.98) was 5.6 mg/kg. The “Percent reduction in the total AIMs score, apomorphine-dependent” value in data set [3] (10 mg/kg i.p. simultaneously with apomorphine 0.05 mg/kg s.c., 0 to 60 minutes, n = 12) is 14.5 ± 3.0%. Besides, the “Percent attenuation of the AIMs minus locomotor scores, apomorphine-dependent” value in data set [3] (PG01042 simultaneously with apomorphine 0.05 mg/kg s.c., whole time period) is “approximately 15%”. Further, the “Intrinsic activity at D3 receptors, adenylyl cyclase inhibition” value on D3 dopamine receptors was “agonist”. Besides, the “Latency to fall on rotarod versus vehicle control” value in data set [4] is recorded as “no statistical significant difference”. Moreover, in [5], the negative logarithm of the Ki (pKi) was 7.74. Besides, the “D3 selectivity compared to the D2 dopamine receptor subtype” value in [6] was 39 fold and > 39 fold.
Regarding `COc1ccccc1N1CCN(CCN(C(=O)C2CCCCC2)c2ccccn2)CC1` [WAY 100635, reference compound], the “Reduction in the attenuation of total AIMs score by PG01037” value in data set [2] (WAY 100635 1 mg/kg 10 min before PG01037 3 mg/kg, L-dopa 8 mg/kg i.p.) is reported as “no reduction”.
As to `Cl.O=C1CC2(CCCC2)CC(=O)N1CCCCN1CCN(c2ncccn2)CC1` [buspirone, N-[4-[4-(2-pyrimidinyl)-1-piperazinyl]butyl]-8-azaspiro[4.5]decane-7,9-dione hydrochloride, reference compound], the “%Reduction of total AIMs values” in data set [2] (buspirone 1 mg/kg i.p. with L-dopa 8 mg/kg and benserazide 8 mg/kg, n = 12) worked out at 34.8 ± 6.2%. Moreover, the “Effect on total AIM scores versus vehicle control” value in [2] (buspirone 4 mg/kg 30 minutes prior to L-dopa 8 mg/kg i.p., p < 0.001, n = 10) is “significant reduction”.
For the compound `C[S+](C)[O-]` [DMSO, dimethylsulfoxide], the “Oral acute LD50” value in the data set with rat is on record as 14500 mg/kg.

The record behind these values is publication PMC3820002 (Neuropharmacology, 2010).
